Test results from ChEMBL document CHEMBL2163244, “Structure-guided design, synthesis and biological evaluation of novel DNA ligase inhibitors with in vitro and in vivo anti-staphylococcal activity” (Bioorg Med Chem Lett, 2012).
Values after ≈ are worked out from the molar mass of the structure shown. Active and inactive are the calls of the source. No cut-off for these calls is given here.

Assays:
[1] = target: T1, Dihydrofolate reductase (Homo sapiens) (UniProt P00374); assay: Inhibition of human DHFR
T1 sequence (whole entry): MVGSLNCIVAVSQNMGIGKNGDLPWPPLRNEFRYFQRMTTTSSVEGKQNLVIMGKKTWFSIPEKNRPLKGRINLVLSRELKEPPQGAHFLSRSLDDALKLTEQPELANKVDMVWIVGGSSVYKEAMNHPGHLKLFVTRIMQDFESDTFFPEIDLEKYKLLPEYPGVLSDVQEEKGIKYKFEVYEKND

[2] = target: DNA ligase 1 (Homo sapiens) (UniProt P18858); assay: Inhibition of human DNA Ligase 1
Sequence of DNA ligase 1 (Homo sapiens) (P18858 whole entry): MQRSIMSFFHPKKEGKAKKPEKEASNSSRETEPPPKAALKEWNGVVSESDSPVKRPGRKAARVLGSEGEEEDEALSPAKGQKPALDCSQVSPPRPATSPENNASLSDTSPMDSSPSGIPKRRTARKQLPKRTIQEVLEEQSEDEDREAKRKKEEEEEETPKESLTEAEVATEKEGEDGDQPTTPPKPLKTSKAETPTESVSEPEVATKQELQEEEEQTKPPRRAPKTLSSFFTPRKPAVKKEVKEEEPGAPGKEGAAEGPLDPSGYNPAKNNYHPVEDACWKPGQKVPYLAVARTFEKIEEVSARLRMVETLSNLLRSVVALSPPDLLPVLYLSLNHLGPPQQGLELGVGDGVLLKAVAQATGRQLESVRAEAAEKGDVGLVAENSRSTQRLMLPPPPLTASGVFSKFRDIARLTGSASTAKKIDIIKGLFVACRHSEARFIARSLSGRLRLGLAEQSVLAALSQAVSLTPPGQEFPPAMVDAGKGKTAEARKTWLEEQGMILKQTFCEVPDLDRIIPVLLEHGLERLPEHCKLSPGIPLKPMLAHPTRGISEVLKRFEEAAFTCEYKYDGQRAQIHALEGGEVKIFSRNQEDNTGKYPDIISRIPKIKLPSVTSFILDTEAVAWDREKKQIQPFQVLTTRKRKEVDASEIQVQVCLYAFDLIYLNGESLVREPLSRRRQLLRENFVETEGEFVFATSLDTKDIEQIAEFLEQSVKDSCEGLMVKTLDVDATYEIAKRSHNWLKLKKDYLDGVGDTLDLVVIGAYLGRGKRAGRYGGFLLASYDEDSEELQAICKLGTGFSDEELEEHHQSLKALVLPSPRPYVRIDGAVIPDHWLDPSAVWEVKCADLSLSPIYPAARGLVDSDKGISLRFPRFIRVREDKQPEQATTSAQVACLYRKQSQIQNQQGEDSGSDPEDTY

[3] = tested on: Haemophilus influenzae; assay: Antibacterial activity against wild type Haemophilus influenzae A921 by CLSI dilution method; assay type: functional
[4] = tested on: Staphylococcus aureus; assay: Antibacterial activity against wild type Staphylococcus aureus ATCC 29213 by CLSI dilution method; assay type: functional
[5] = Inhibition of Streptococcus pneumoniae NAD-dependent DNA ligase assessed as equilibrium dissociation constant
[6] = Inhibition of Escherichia coli NAD-dependent DNA ligase
[7] = tested on: Streptococcus pneumoniae; assay: Antibacterial activity against wild type Streptococcus pneumoniae A-216 by CLSI dilution method; assay type: functional
[8] = tested on: Escherichia coli; assay: Antibacterial activity against tolC/rfaC-deficient Escherichia coli; assay type: functional
[9] = tested on: Escherichia coli; assay: Antibacterial activity against tolC/rfaC-deficient Escherichia coli harboring ligA251 mutant; assay type: functional
How it was run: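 MIC read-out. The E. coli strain carries only the ligA251 allele (L15F exchange), which gives more than 20-fold reduced ligation activity and sensitizes it to LigA inhibitors.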

| Structure (SMILES) | inhibition [1] | inhibition [2] | MIC [3] | MIC [4] | Kd [5] | IC50 [6] | MIC [7] | MIC [8] | MIC [9] |
| --- | --- | --- | --- | --- | --- | --- | --- | --- | --- |
| Cc1c(Cc2ccncc2)c(Cl)nc2nc(N)c(C(N)=O)cc12 | inactive | inactive | 2 µg/mL (≈ 6.1 µM) | > 16 µg/mL | 118 nM | 1000 nM | 8 µg/mL (≈ 24.4 µM) | > 16 µg/mL | 0.25 µg/mL (≈ 0.763 µM) |
| NC(=O)c1cc2c(N3CC(O)C3)c(Br)c(C(F)(F)F)nc2nc1N | inactive | inactive | 4 µg/mL (≈ 9.85 µM) | 16 µg/mL (≈ 39.4 µM) | 43 nM | 500 nM | > 16 µg/mL | 4 µg/mL (≈ 9.85 µM) | 0.125 µg/mL (≈ 0.308 µM) |
| CC(C)c1cc2cc(C(N)=O)c(N)nc2nc1C(F)(F)F | inactive | inactive | 8 µg/mL (≈ 26.8 µM) | 16 µg/mL (≈ 53.6 µM) | 152 nM | 800 nM | > 16 µg/mL | > 16 µg/mL | 1 µg/mL (≈ 3.35 µM) |
| NC(=O)c1cc2cc(C3CC3)c(C(F)(F)F)nc2nc1N | inactive | inactive | 0.5 µg/mL (≈ 1.69 µM) | 1 µg/mL (≈ 3.38 µM) | 83 nM | 400 nM | 16 µg/mL (≈ 54 µM) | 2 µg/mL (≈ 6.75 µM) | 0.125 µg/mL (≈ 0.422 µM) |
| NC(=O)c1cc2c3c(c(Cl)nc2nc1N)CC3 | inactive | inactive | 8 µg/mL (≈ 32.2 µM) | 16 µg/mL (≈ 64.3 µM) | 152 nM | 600 nM | > 16 µg/mL | 8 µg/mL (≈ 32.2 µM) | 0.25 µg/mL (≈ 1.01 µM) |
| NC(=O)c1cc2c(N3CC[C@@H](O)C3)c(Br)c(C(F)(F)F)nc2nc1N | inactive | inactive | 8 µg/mL (≈ 19 µM) | 8 µg/mL (≈ 19 µM) | 31 nM | 700 nM | 8 µg/mL (≈ 19 µM) | 4 µg/mL (≈ 9.52 µM) | 0.125 µg/mL (≈ 0.297 µM) |
| Cc1cc(C(F)(F)F)nc2nc(N)c(C(N)=O)cc12 | inactive | inactive | 0.5 µg/mL (≈ 1.85 µM) | 8 µg/mL (≈ 29.6 µM) | 48 nM | 500 nM | > 16 µg/mL | 4 µg/mL (≈ 14.8 µM) | 0.25 µg/mL (≈ 0.925 µM) |
| NC(=O)c1cc2ccc(C(F)(F)F)nc2nc1N | inactive | inactive | 0.5 µg/mL (≈ 1.95 µM) | 8 µg/mL (≈ 31.2 µM) | 101 nM | 500 nM | > 16 µg/mL | 16 µg/mL (≈ 62.5 µM) | 0.125 µg/mL (≈ 0.488 µM) |
| CC(C)(C)c1nc2nc(N)c(C(N)=O)cc2cc1Br | inactive | inactive | 2 µg/mL (≈ 6.19 µM) | 4 µg/mL (≈ 12.4 µM) | 77 nM | 300 nM | 8 µg/mL (≈ 24.8 µM) | 8 µg/mL (≈ 24.8 µM) | 0.25 µg/mL (≈ 0.774 µM) |
| NC(=O)c1cc2cc(CO)c(C(F)(F)F)nc2nc1N | inactive | inactive | 2 µg/mL (≈ 6.99 µM) | > 16 µg/mL | 389 nM | 500 nM | > 16 µg/mL | > 16 µg/mL | 2 µg/mL (≈ 6.99 µM) |
| CCc1cc2cc(C(N)=O)c(N)nc2nc1C(F)(F)F | inactive | inactive | 2 µg/mL (≈ 7.04 µM) | 4 µg/mL (≈ 14.1 µM) | 75 nM | 600 nM | > 16 µg/mL | 8 µg/mL (≈ 28.1 µM) | 0.25 µg/mL (≈ 0.88 µM) |
| NC(=O)c1cc2c(N3CCC(O)CC3)c(Br)c(C(F)(F)F)nc2nc1N | inactive | inactive | > 16 µg/mL | > 16 µg/mL | 39 nM | 700 nM | 16 µg/mL (≈ 36.8 µM) | 8 µg/mL (≈ 18.4 µM) | 0.25 µg/mL (≈ 0.576 µM) |
| CN(CCO)c1c(Br)c(C(F)(F)F)nc2nc(N)c(C(N)=O)cc12 | inactive | inactive | 4 µg/mL (≈ 9.8 µM) | 8 µg/mL (≈ 19.6 µM) | 57 nM | 700 nM | 8 µg/mL (≈ 19.6 µM) | > 16 µg/mL | 0.5 µg/mL (≈ 1.22 µM) |
| Cc1c(Cc2ccccc2)c(Cl)nc2nc(N)c(C(N)=O)cc12 | inactive | inactive | 2 µg/mL (≈ 6.12 µM) | 4 µg/mL (≈ 12.2 µM) | 107 nM | 500 nM | 4 µg/mL (≈ 12.2 µM) | 4 µg/mL (≈ 12.2 µM) | 0.125 µg/mL (≈ 0.383 µM) |
| NC(=O)c1cc2c(N3CC[C@@H](N)C3)c(Br)c(C(F)(F)F)nc2nc1N | inactive | inactive | 8 µg/mL (≈ 19.1 µM) | > 16 µg/mL | 86 nM | 1000 nM | > 16 µg/mL | > 16 µg/mL | 1 µg/mL (≈ 2.39 µM) |
| Nc1ccc2c(Cl)cc(C(F)(F)F)nc2n1 |  |  |  |  |  | 25000 nM |  |  |  |
| NC(=O)c1cc2cc(Br)c(C3CCCC3)nc2nc1N | inactive | inactive | > 16 µg/mL | > 16 µg/mL | 184 nM | 500 nM | > 16 µg/mL | > 16 µg/mL | 4 µg/mL (≈ 11.9 µM) |
| CC(C)(OCc1ccccc1)c1nc2nc(N)c(C(N)=O)cc2cc1Br | inactive | inactive | > 16 µg/mL | > 16 µg/mL | 4310 nM | > 5000 nM | > 16 µg/mL | > 16 µg/mL | 8 µg/mL (≈ 19.3 µM) |
| COCCc1cc(C(F)(F)F)nc2nc(N)c(C(N)=O)cc12 | inactive | inactive | 4 µg/mL (≈ 12.7 µM) | > 16 µg/mL | 458 nM | 10000 nM | > 16 µg/mL | > 16 µg/mL | 2 µg/mL (≈ 6.36 µM) |
| C=CCc1c(Cl)nc2nc(N)c(C(N)=O)cc2c1C | inactive | inactive | 4 µg/mL (≈ 14.5 µM) | 8 µg/mL (≈ 28.9 µM) | 116 nM | 800 nM | > 16 µg/mL | 8 µg/mL (≈ 28.9 µM) | 0.125 µg/mL (≈ 0.452 µM) |
| NCc1cc(C(F)(F)F)nc2nc(N)c(C(N)=O)cc12 | inactive | inactive | 4 µg/mL (≈ 14 µM) | > 16 µg/mL | 102 nM | 2500 nM | > 16 µg/mL | > 16 µg/mL | 1 µg/mL (≈ 3.51 µM) |
| C=Cc1cc2cc(C(N)=O)c(N)nc2nc1C(F)(F)F | inactive | inactive | 1 µg/mL (≈ 3.54 µM) | 2 µg/mL (≈ 7.09 µM) | 89 nM | 400 nM | > 16 µg/mL | 8 µg/mL (≈ 28.3 µM) | 0.125 µg/mL (≈ 0.443 µM) |
| CC(C)(C)OC(=O)N1CC(c2nc3nc(N)c(C(N)=O)cc3cc2Br)C1 | inactive | inactive | > 16 µg/mL | > 16 µg/mL | 2610 nM | > 5000 nM | > 16 µg/mL | > 16 µg/mL |  |
| Cc1cc2cc(C(N)=O)c(N)nc2nc1C(F)(F)F | inactive | inactive | 0.25 µg/mL (≈ 0.925 µM) | 4 µg/mL (≈ 14.8 µM) | 48 nM | 500 nM | 8 µg/mL (≈ 29.6 µM) | 0.5 µg/mL (≈ 1.85 µM) | 0.063 µg/mL (≈ 0.233 µM) |
| NC(=O)c1cc2c(CCO)cc(C(F)(F)F)nc2nc1N | inactive | inactive | 1 µg/mL (≈ 3.33 µM) | > 16 µg/mL | 431 nM | 10000 nM | > 16 µg/mL | > 16 µg/mL | 1 µg/mL (≈ 3.33 µM) |
